Measured values as given in PubChem BioAssay AID602309 (Southern Research Specialized Biocontainment Screening …, 2012).
Activity calls are given as the source filed them.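 The calls were made as follows: active = inhibition of 30% or more at any tested concentration; inactive = the rest.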

These molecules were tested against M17 leucyl aminopeptidase (Plasmodium falciparum 3D7) (assay: Inhibition of P. falciparum M17 aminopeptidase – biochemical, QFRET, set 3, dose response (AID 602309)). Settings: purified rPfM17LAP, H-Leu-NHMec fluorogenic cleavage.
In short: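 assay system = recombinant P. falciparum M17 leucyl aminopeptidase | amount = enzyme 5 µg/mL final | medium = Tris buffer pH 7.5, 2 mM CoCl2, 2% DMSO | timing = 90 min reaction, room temperature | signal = fluorescence at 370/460 nm | read-out = IC50 from four-parameter logistic fit of % inhibition, bounds 0–100% | replication = triplicates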

IC50 [µM]	SMILES
1.39	CCCOc1ccc(CC(=O)NO)cc1
46.3	O=C(NO)c1ccc2ccccc2c1
2.26	CCCCOc1cccc(CC(=O)NO)c1
2.27	CCC(C)Oc1ccc(CC(=O)NO)cc1 (stereo not drawn)
2.16	CCCCOc1ccc(C(C)C(=O)NO)cc1 (stereo not drawn)

Same assay, conditions: purified rPfM17LAP, H-Leu-NHMec fluorogenic cleavage; at 100 µM (top of the series)

inhibition	SMILES
inactive	CN(C)CCOc1ccc(CC(=O)O)cc1
inactive	CCCCOc1cccc(CC(=O)OC)c1
inactive	CCCCOc1ccc(CN(O)C(C)=O)cc1
inactive	CCCCOc1ccc(CN(O)C(=O)c2ccccc2)cc1
inactive	CCCOc1ccc(CC(=O)O)cc1
inactive	CCCCOc1ccc(C(C)(C)C(=O)NO)cc1
inactive	CCCCOc1ccc(C(C)C(=O)OC)cc1 (stereo not drawn)
inactive	CCCCOc1ccc(C(C)(C)C(=O)O)cc1
